MITF act – activators of MITF-driven TRPM1 promoter reporter, primary screen, cell-based, SK-MEL-5, luciferase, single point | AID 588334, 2011 | activation, % at 12.5 µM | hit rate 0.75% among 300,000 | SK-MEL-5 TRPM1-promoter luciferase, 24 h; % of positive control, neutral wells = 0;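 active means mean activation of at least 80% with every replicate also reaching 80%; inconclusive means mean reaches 80% but some replicate falls short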;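 further: 0% = neutral control wells and 100% = parthenolide positive control wells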
HIV Env fusion – inhibitors of HIV-1 Env-driven cell-cell fusion, primary screen, HeLa-JRFL effector, CEM21 target cells, luciferase; inhibition, % at 12.3 µM; hit rate 1.1% among 360,000;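 active means mean replicate inhibition score of at least 50 and every replicate individually at or above 50; inconclusive means only one of the two criteria met; inactive means mean below 50 and not all replicates reaching 50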;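 further: 0% = plate neutral controls and 100% = maraviroc near 300 nM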
ERAP1 inh – human ERAP1 aminopeptidase inhibitors, primary screen, biochemical, single point, plate reader; Endoplasmic reticulum aminopeptidase 1 (Homo sapiens), Q9NZ08; AID 652197, 2013; inhibition, % at 10.7 µM; hit rate 0.15% among 340,000; recombinant ERAP1, Leu-AMC fluorescence, 60 min;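 active means mean replicate inhibition of at least 30%, or all replicates individually reaching that 30% level; inactive means mean below 30% and not every replicate reaching it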;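 further: 0% = neutral control wells and 100% = L-leucinethiol positive control wells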
Cneo AK release – Cryptococcus neoformans cell lysis inducers, primary screen, AK release luminescence, single concentration; C. neoformans lysis, adenylate kinase release luminescence, 4 h; normalised: neutral wells 0, clomiphene wells 100; lysis activity, % at 15 µM; hit rate 0.2% among 360,000; AID 651654, 2012;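 active means mean lysis activity across replicates of at least 80%, whatever share of replicates individually reach that level; inactive means mean lysis activity below 80%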
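Schedule: static 4 h at 37 °C with compound, 1 h detection; system: C. neoformans cells; benchmarks: Clomiphene as positive control; buffer or medium: fresh YPD medium; measure: luminescence rise reflecting yeast cell lysis; measured by: luminescent adenylate kinase detection reagent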
esBAF inh – Bmi1 luciferase reporter increase in mESCs, primary screen, esBAF inhibitor project, mouse ES cells, Bmi1 luciferase knock-in, single point. 24 h; 100% = twice the neutral-well signal. reporter increase, % at 12.5 µM. hit rate 2% among 350,000. AID 602393, 2012; in the data active means activation above about 40%; inconclusive means no clear call, values can overlap the other calls;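 further: 0% = median of the plate's neutral control wells and 100% = double that signal; a rise in the Bmi1 reporter signal indicates esBAF inhibition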
Wnt bcat act – Wnt/beta-catenin pathway activators, primary screen, cell-based, plate reader, single point. activation, % at 9.35 µM. AID 743398, 2014. Wnt/beta-catenin reporter cell assay, activator. hit rate 1.2% among 300,000; in the data active means activation above about 30%, passing the limit was not always enough; inconclusive means no clear call, values can overlap the other calls;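 further: 0% = neutral control wells and 100% = positive control wells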
esBAF Ring1 qPCR – Ring1 mRNA increase in mouse ESCs, confirmation, esBAF inhibitor project, cell-based, mouse ESC, RT-qPCR, cherry-pick; mouse ESC E14, Ring1 mRNA RT-qPCR fold change; fold change at 33 µM; shares compounds with esBAF inh; 550 tested, under 10 active; AID 743176, 2013;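 active means Ring1 gene expression raised more than 2-fold over untreated cells in both replicates at either tested dose; inconclusive means only one replicate above 2-fold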;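 further: Ring1 transcript normalised to actin housekeeping signal by TaqMan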
Fgf4 repress – Fgf4 mRNA decrease in mouse ESCs, confirmation, esBAF inhibitor project, cell-based, mouse ESC, RT-qPCR, cherry-pick. shares compounds with esBAF inh. mouse ESC E14, Fgf4 mRNA qPCR fold change; hits give low values. Fgf4 expression fold change at 33 µM. hit rate 4% among 550;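 active means Fgf4 expression under 0.8 fold of control in both repeat measurements at one or both tested doses; inconclusive means under 0.8 fold in just a single repeat measurement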;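 further: Fgf4 transcript normalised to actin in duplex TaqMan qPCR; cells exposed to compound for 24 h before lysis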
Bmi1 derepress – esBAF inhibition via Bmi1 de-repression, confirmation, cell-based, RT-qPCR, mouse ESC, single point, cherry-pick | shares compounds with esBAF inh | mouse ESE14 ES cells, Bmi1 mRNA qPCR fold; hits give high values | fold change at 33 µM | 550 tested, under 10 active | AID 743180, 2013;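 active means Bmi1 expression fold change above 6 at either tested concentration, seen in replicate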;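 further: higher fold means more Bmi1 de-repression and stronger esBAF inhibition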
A549 tox SP – A549 cell cytotoxicity, cytotoxicity control, plate reader, single point, cherry-pick; shares compounds with esBAF inh; cell viability change % (negative = cytotoxic), % at 25 µM, hits read low; 550 tested, under 10 active; AID 743188, 2013; call rule not given here
HepG2 tox SP – HepG2 cell cytotoxicity, cytotoxicity control, plate reader, single point, cherry-pick. shares compounds with esBAF inh. hits give low values. activity change, negative = inhibition, % at 25 µM. hit rate 4% among 550; in the data active means activity change below about -50%
HEK293 cytotox SP – HEK293 cell cytotoxicity, cytotoxicity control, plate reader, single point, cherry-pick. activity change, negative = inhibition, % at 25 µM, hits read low. shares compounds with esBAF inh. AID 743190, 2013. hit rate 3% among 550; in the data active means activity change below about -38%, passing the limit was not always enough
An asterisk follows results filed as active; ? = inconclusive; nt = no result shown; [ ] = another dose, or the depositor's remark. Most compounds without a hit are left out; they make up all but 3.5% or so of the library.

SMILES	MITF act	HIV Env fusion	ERAP1 inh	Cneo AK release	esBAF inh	Wnt bcat act	esBAF Ring1 qPCR	Fgf4 repress	Bmi1 derepress	A549 tox SP	HepG2 tox SP	HEK293 cytotox SP
COc1ccc(NC(=O)N2CC(=O)N3[C@@H](CO)[C@H](c4ccc(C#CCC5CCCC5)cc4)[C@@H]3C2)cc1	nt	nt	-2	nt	nt	nt	nt	nt	nt	nt	nt	nt
C[C@@H]1CN([C@H](C)CO)C(=O)c2cc(C3=CCCC3)cnc2O[C@@H]1CN(C)C(=O)CN1CCOCC1	nt	12[16.7 µM]	-1	-1	-6	nt	nt	nt	nt	nt	nt	nt
COc1ccc(-c2nc(C#N)c(NC(C)C)o2)cc1	74	nt	10	-1	67*	15	1.1	1	1.6	-4	-35	-9
COc1cccc(/C=C(\C(=O)O)c2ccccc2)c1	10	-12	-3	nt	5	-1	nt	nt	nt	nt	nt	nt
CCCC(=O)N1CC2(CCN(Cc3nccs3)CC2)c2c([nH]c3cc(OC)ccc23)[C@@H]1CO	nt	nt	-1	nt	nt	nt	nt	nt	nt	nt	nt	nt
COc1ccc(CCNC(=O)c2sc3cc(C)ccc3c2Cl)cc1	13	nt	nt	-1	-1	nt	nt	nt	nt	nt	nt	nt
CN(CCc1ccccn1)C(=O)CCc1nnc(CCCc2ccccc2)o1	28	-28	2	nt	110*	-1	0.96	0.94	1.3	-7	-6	-5
O=C(COC(=O)c1cccc(S(=O)(=O)N2CCCCC2)c1)NCc1ccccc1	-5	-16	-7	1	4	0	nt	nt	nt	nt	nt	nt
C(=Cc1cnnc2ccccc12)c1ccccc1	41	-65	-1	-2	138*	-3	0.95	0.97	1.3	-7	94	-2
O=C(Nc1ccc2c(c1)C(=O)c1ccccc1-2)c1ccccc1	39	-17	-6	-3	94*	-2	1.1	0.84	1.4	-5	-23	-11
CC(=O)NC[C@H]1[C@H](c2ccc(C3=CCCC3)cc2)[C@@H](CO)N1C(=O)NC(C)C	nt	nt	nt	1	-1	nt	nt	nt	nt	nt	nt	nt
C[C@H](CO)N1C[C@H](C)[C@H](CN(C)CC2CC2)Oc2ccc(N(C)C)cc2CC1=O	nt	nt	-5	nt	nt	nt	nt	nt	nt	nt	nt	nt
O=C(O)c1ccc(O)c2ncccc12	nt	-74	-8	-2	71*	-2	0.99	0.93	1.5	-13	-22	-23
C[C@@H](O)C#Cc1ccc2c(c1)O[C@H](CN(C)C(=O)CC1CC1)[C@@H](C)CN([C@@H](C)CO)S2(=O)=O	nt	-21[16.7 µM]	1	-7	3	nt	nt	nt	nt	nt	nt	nt
COc1cc(C2Nc3cc(Cl)c(S(N)(=O)=O)cc3S(=O)(=O)N2)ccc1OCc1ccccc1 (stereo unspecified)	46	-220	5	-3	?	-3	0.95	1	1.5	1	-51*	-3
O=C1Nc2ccccc2N=C(c2ccc3c(c2)OCO3)C1N(C(=O)c1ccc2ccccc2c1)C1CC1 (stereo unspecified)	nt	56*	nt	-18	105*	1	1	1	1.2	-2	33	3
O=C(Cc1c(O)c2ccccc2[nH]c1=O)NC1CCCCCC1	1	nt	nt	nt	3	0	nt	nt	nt	nt	nt	nt
C=CCNc1nc(Cl)nc(Nc2ccccc2)n1	50	-13	-2	1	60*	-2	1.2	1	1.1	4	-9	-10
COC(=O)CN(C)C(=O)c1ccc2nc(Cc3cccc(Cl)c3)oc2c1	107*	-51	1	1	66*	23	1.2	1	1.3	-18	-20	-14
CO[C@@H]1CN(C)C(=O)c2ccc(NC(=O)CC(F)(F)F)cc2OC[C@H](C)N(C(C)=O)C[C@H]1C	nt	nt	-1	nt	nt	nt	nt	nt	nt	nt	nt	nt
Cc1cccc(-c2cc3nc4c(c(N5CCOCC5)n3n2)CCCC4)c1	30	nt	-2	-2	7	7	nt	nt	nt	nt	nt	nt
COc1ccccc1NC(=O)Cn1nnc(-c2ccccc2NC(=O)c2cc3ccccc3oc2=O)n1	38	nt	-5	0	66*	4	1.1	0.87	1.5	-7	-3	-13
CCS(=O)(=O)Nc1ccc2c(c1)C(=O)N(C)C[C@H](OC)[C@H](C)CN(C(=O)CN(C)C)[C@H](C)CO2	nt	nt	1	-8	-1	nt	nt	nt	nt	nt	nt	nt
C=CCn1c(O)c(C=Nc2ccccc2)sc1=S	45	-16	2	8	68*	7	1	0.84	1.4	-6	-21	-11
O=C(c1ccc(Cl)cc1)c1cnc(-c2ccc(Cl)cc2)s1	73	9	nt	-1	63*	nt	1.2	1.1	1.2	-9	-47	0
SMILES	MITF act	HIV Env fusion	ERAP1 inh	Cneo AK release	esBAF inh	Wnt bcat act	esBAF Ring1 qPCR	Fgf4 repress	Bmi1 derepress	A549 tox SP	HepG2 tox SP	HEK293 cytotox SP
COc1cc(/C=C/c2ccccc2)cc(OC)c1	96*	-30	-3	1	68*	-1	0.89	0.99	1.3	-12	-19	-11
COc1ccccc1N1C(=O)S/C(=C\c2ccc(C)s2)C1=O	nt	-43	2	-1	73*	10	1	?	1.5	-3	-21	-1
C[C@@H]1CN([C@@H](C)CO)S(=O)(=O)c2ccc(/C=C/c3ccccc3)cc2O[C@@H]1CN(C)C(=O)NC1CCCC1	nt	-7[16.7 µM]	-1	6	5	nt	nt	nt	nt	nt	nt	nt
COc1ccc2cc(C(=O)N(C)CC(=O)Nc3ccccc3Br)ccc2c1	51	nt	-4	-3	60*	42*	1.1	0.87	1.6	-1	-3	23
O=c1oc(-c2ccccc2)cc2ccccc12	nt	nt	11	-1	77*	1	1.3	1	2	3	-13	-3
Cc1ccc(OCc2cnc(Cl)s2)c(C)c1	77	-64	0	2	84*	5	1.1	0.95	1.8	2	-36	-6
Oc1ccccc1/C=N/N1CCN(c2ccccn2)CC1	71	-43	0	nt	78*	38*	1.1	1.1	1.4	-18	-9	-20
Cc1cccc(NC(=S)NC(=O)c2ccc(-c3ccccc3)cc2)n1	32	-84	1	-1	28	20	nt	nt	nt	nt	nt	nt
